The nature of data set [1]: Plasma protein binding in CD rat at 5 uM after 4 hrs by rapid equilibrium dialysis method. Format: ADME, cell-free. The settings on record: read-out: PPB (converted).
A short description of data set [2]: Plasma protein binding in beagle dog at 5 uM after 4 hrs by rapid equilibrium dialysis method. Format: ADME, cell-free, Canis lupus familiaris. The note with it: read-out: PPB (converted).
The nature of data set [3]: Plasma protein binding in cynomolgus monkey at 5 uM after 4 hrs by rapid equilibrium dialysis method. The note with it: read-out: PPB (converted). It is filed as ADME, cell-free, Macaca fascicularis. For orientation: In equilibrium dialysis only unbound substance equilibrates across the membrane.
The nature of data set [4]: Plasma protein binding in human at 5 uM after 4 hrs by rapid equilibrium dialysis method. It is filed as ADME, cell-free. The note with it: read-out: PPB (converted).
A short description of data set [5]: Lipophilicity, log D of the compound by chromatographic analysis. It is filed as physicochemical. The method, boiled down: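 Lipophilicity was measured chromatographically and reported as ChromLogD; ≥6 replicates.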
In a further data set the test system is Huh-7. The data set is described as follows: Cytotoxicity against human HuH7 cells at 50 uM after 2 days by Cell Titer Glo assay. It is filed as cell-based. The settings on record: huh-7, 48 h. The method, boiled down: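 Huh7 cells were exposed to compound at 50 μM for 2 days and scored for cellular toxicity.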
(In general: Cellular ATP, detected with luciferase, serves as a proxy for viable cell number.)

For data set [6], the system named is Hepatitis C virus. The data set is described as follows: Antiviral activity against Hepatitis C virus genotype 1b expressing NS4B V105M mutant infected in human HuH7 cells after 48 hrs by luciferase reporter gene assay. Format: functional, organism-based, Hepacivirus hominis. The note with it: Huh-7, 48 h. In general terms: Reporter assays use an easily measured gene product as a stand-in for the process of interest.

The subject of data set [7] is Hepatitis C virus. In words: Antiviral activity against Hepatitis C virus genotype 1b infected in human HuH7 cells after 48 hrs by luciferase reporter gene assay. It is filed as functional, organism-based, Hepacivirus hominis. The settings on record: Huh-7, 48 h.
Data set [8] deals with Hepatitis C virus. The data set is described as follows: Antiviral activity against Hepatitis C virus genotype 1a infected in human HuH7 cells after 48 hrs by luciferase reporter gene assay. Format: functional, organism-based, Hepacivirus hominis. The note with it: subtype 1a, Huh-7, 48 h.
Data set [9] is described as follows: Displacement of [3H]-3-(1-(3-chloro-6-isopropyl-8-(trifluoromethyl)imidazo[1,2-a]pyridine-2-carbonyl)piperidin-4-yl)oxazolidin-2-one from HCV genotype 1b C-terminal His-tagged NS4B (1 to 261 aa) expressed in baculovirus infected SF9 cells after overnight incubation. Further details: species or system Hepatitis C virus subtype 1b.
The next data set is filed under the species Rattus norvegicus. The data set is described as follows: Cardiovascular toxicity in rat after 7 days. Format: organism-based. The note with it: in vivo, 168 h.
Data set [10] in a line: AUC (0 to 24 hrs) in CD rat at 300 mg/kg, po by LC/MS/MS analysis. Format: ADME, organism-based. Further details: time < 24 hr, dose 300 mg/kg, route oral. The note with it: plasma. The method, boiled down: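 CD rats were given a single oral dose of 300 mg/kg of parent suspension or of prodrug. Plasma was assayed for the parent drug and for uncleaved prodrug.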
A short description of data set [11]: Aqueous solubility in fasted state simulated intestinal fluid at pH 6.5 by LC/UV analysis. Format: physicochemical.
Data set [12] relates to Hepatitis C virus. In words: Antiviral activity against Hepatitis C virus genotype 1a. The note with it: subtype 1a. Format: functional, Hepacivirus hominis.

Converted amounts (≈) assume the structure as drawn.

On to `O=C(c1nc2c(C(F)(F)F)cc(C3CC3)cn2c1Cl)N1CCN([C@H]2CC[C@H](O)CC2)C(=O)C1`, for which the fraction unbound at 4 h, 5 µM in data set [1] is 0.2; in [2], 0.34; in data set [3], 0.23; in data set [4] it was 0.17. Besides, in data set [5], the chromatographic logD (usually lipophilicity estimated from chromatographic retention) worked out at 3.5. For the same molecule, the Activity result in the data set on Huh-7 is “Non-toxic”; in the data set listed under Rattus norvegicus it was “Toxic”. For the same molecule, the EC50 (as a rule, the concentration giving half of the maximal effect) with Hepatitis C virus [6] turned out to be 730 nM; in the data set with Hepatitis C virus [7], 7 nM; with Hepatitis C virus [8], 1 nM. Moreover, the IC50 (usually the midpoint of a concentration-inhibition curve) in data set [9] stood at 53 nM. Also, the AUC(0-t) (commonly exposure summed from dosing to a finite time, without extrapolation to infinity) at 24 h in data set [10] came to 11300 ng·h/mL. Further, in data set [11], the solubility (usually the concentration that dissolves in the medium under given conditions) was 11 µg/mL (≈ 22.7 µM). In the data set on Hepatitis C virus [12], the 90% effect level (EC90) was put at 29 nM.

These data come from ChEMBL document CHEMBL3124867, “Hepatitis C replication inhibitors that target the viral NS4B protein” (J Med Chem, 2014).
